How the values were obtained:
[1] = test system: Mycobacterium tuberculosis; assay: Activity against Mycobacterium tuberculosis H37Ra; type: functional
Procedure, shortened: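 Microbroth dilution in microtiter plates. H37Ra grown in Middlebrook 7H9 to OD650 0.4-0.6, then diluted to OD650 0.01. 100 µL of cells added to serial compound dilutions and incubated 37 °C for 8 days, growth read visually. MIC90 taken as wells with >90% growth inhibition; isoniazid positive control on every plate.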

[2] = target: UDP-galactopyranose mutase (Mycobacterium tuberculosis, UniProt P9WIQ1); assay: Inhibition of Mycobacterium tuberculosis UDP-galactose mutase expressed in Escherichia coli UDP-6 [3H]- Galf; set-up: species or system H37Rv
UDP-galactopyranose mutase, sequence (P9WIQ1 whole entry): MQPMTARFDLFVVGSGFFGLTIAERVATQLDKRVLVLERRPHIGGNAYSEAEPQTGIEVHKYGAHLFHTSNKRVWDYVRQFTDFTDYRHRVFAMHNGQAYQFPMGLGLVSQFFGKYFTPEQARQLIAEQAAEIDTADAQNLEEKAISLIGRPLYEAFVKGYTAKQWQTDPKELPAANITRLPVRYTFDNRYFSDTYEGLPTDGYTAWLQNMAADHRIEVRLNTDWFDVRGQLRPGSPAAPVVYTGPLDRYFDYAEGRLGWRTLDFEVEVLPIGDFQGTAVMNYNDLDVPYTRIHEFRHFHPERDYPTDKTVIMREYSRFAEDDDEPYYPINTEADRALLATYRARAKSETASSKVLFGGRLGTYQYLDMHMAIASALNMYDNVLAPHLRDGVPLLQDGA
Procedure, shortened: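 Reverse-direction radiometric Glf assay on crude soluble enzyme extract, preactivated 30 min at 37 °C in 25 mM MOPS with NADH and FAD. Each 25 µL well held MOPS pH 7.2, MgCl2, NADH, FAD, 2.3 µg protein, 20 pmol UDP-6-[3H]Galf and 1 µL DMSO. Inhibitors at 100-6.3 µM; reaction 5-20 min. Conversion read by HPLC or periodate filter-plate counting; IC50 calculated.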

[3] = The protein binding is expressed as percent bound as determined by VolSurf; type: ADME; settings: read-out: Protein binding (converted)
[4] = test system: Vero; assay: Selectivity is the ratio of cytotoxicity compared to TBMIC; type: functional
Procedure, shortened: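 Ratio of VERO cell toxicity IC50 to M. tuberculosis H37Ra MIC. VERO monolayers were exposed to 3-fold compound dilutions for 72 h, and viability was read by tetrazolium reduction at 490 nm, with untreated and SDS-lysed cells as 0% and 100%. MIC was by microbroth dilution in 7H9 (OD650 0.01 inoculum), 37 °C for 8 days, with visual 90% growth inhibition.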

[5] = test system: Mycobacterium tuberculosis; assay: Viable Mycobacterium tuberculosis in lungs of infected Mice after an 8-day drug treatment; Dose is 300 mg/kg; type: functional, Lung
Procedure, shortened: (§1)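 C57BL/6 interferon-γ gene-depleted (GKO) mice infected by low-dose aerosol. Eight daily treatments started 18 days postinfection. At day 28, lung and spleen homogenates serially diluted onto Middlebrook 7H11 agar and incubated 4 weeks at 37 °C. CFU log-transformed and reported ±SEM; one-way Dunnett multiple-comparison ANOVA, significance at 95% confidence.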

[6] = test system: Mycobacterium tuberculosis; assay: Viable Mycobacterium tuberculosis in spleen of infected Mice after an 8-day drug treatment; Dose is 300 mg/kg; type: functional; procedure, shortened: as §1
[7] = test system: Mycobacterium tuberculosis; assay: Viable Mycobacterium tuberculosis in spleen of infected Mice after an 8-day drug treatment; Dose is 25 mg/kg; type: functional; procedure, shortened: as §1
[8] = test system: Mycobacterium tuberculosis; assay: Viable Mycobacterium tuberculosis in lungs of infected Mice after an 8-day drug treatment; Dose is 25 mg/kg; type: functional, Lung; procedure, shortened: as §1
[9] = test system: Mycobacterium tuberculosis; assay: Viable Mycobacterium tuberculosis in spleen of infected Mice after an 8-day drug treatment; Dose is 150 mg/kg; type: functional; procedure, shortened: as §1
[10] = test system: Mycobacterium tuberculosis; assay: Viable Mycobacterium tuberculosis in lungs of infected Mice after an 8-day drug treatment; Dose is 150 mg/kg; type: functional, Lung; procedure, shortened: as §1

Row | Compound | TBMIC [1] [µg/mL] | IC50 [2] [µM] | fraction unbound [3] | Selectivity index [4] | Activity [5] [log CFU] | Activity [6] [log CFU] | Activity [7] [log CFU] | Activity [8] [log CFU] | Activity [9] [log CFU] | Activity [10] [log CFU]
1 | O=C(NC1CCCCC1)c1ccc([N+](=O)[O-])o1 | 3.1 | 281 | 0.352 | 2.9 | – | – | – | – | – | –
2 | C[C@@H](NC(=O)c1ccc([N+](=O)[O-])o1)c1ccccc1 | 3.1 | 150 | 0.289 | 7.6 | – | – | – | – | – | –
3 | CN(C(=O)c1ccc([N+](=O)[O-])o1)c1ccccc1 | 3.12 | 260 | 0.332 | 7.6 | – | – | – | – | – | –
4 | COc1ccc(CNC(=O)c2ccc([N+](=O)[O-])o2)cc1OC | 0.2 | 75.1 | 0.363 | 90.9 | 6.5 | 6 | – | – | – | –
5 | O=C(Nc1cc[nH]n1)c1ccc([N+](=O)[O-])o1 | 6.25 | 729 | 0.513 | 1.2 | – | – | – | – | – | –
6 | NNC(=O)c1ccncc1 [ISONIAZID] | – | – | – | – | – | – | 3.2 | 5.5 | – | –
7 | O=C(Nc1cnccn1)c1ccc([N+](=O)[O-])o1 | 6.25 | 692 | 0.528 | – | – | – | – | – | – | –
8 | O=C(Nc1cccc(OCc2ccccc2)c1)c1ccc([N+](=O)[O-])o1 | 12.5 | 82.8 | 0.13 | – | – | – | – | – | – | –
9 | COc1cc(NC(=O)c2ccc([N+](=O)[O-])o2)ncn1 | 1.6 | – | 0.469 | – | – | – | – | – | – | –
10 | O=C(Nc1cccc(Cl)c1)c1ccc([N+](=O)[O-])o1 | 0.8 | 56.3 | – | 8.6 | 8.3 | 7.3 | – | – | – | –
11 | C[C@H](NC(=O)c1ccc([N+](=O)[O-])o1)c1ccccc1 | 1.6 | 146 | 0.259 | 16 | – | – | – | – | – | –
12 | O=C(NC1CCCc2ccccc21)c1ccc([N+](=O)[O-])o1 (configuration not stated) | – | 112 | – | – | – | – | – | – | – | –
13 | O=C(NC1CCc2ccccc21)c1ccc([N+](=O)[O-])o1 (configuration not stated) | 3.1 | 264 | 0.23 | 3.3 | – | – | – | – | – | –
14 | O=C(NC12CC3CC(CC(C3)C1)C2)c1ccc([N+](=O)[O-])o1 | 3.1 | 169 | – | – | – | – | – | – | – | –
15 | COc1ccc(CCNC(=O)c2ccc([N+](=O)[O-])o2)cc1OC | 0.4 | 165 | 0.303 | 68.6 | – | – | – | – | – | –
16 | COc1cccc(NC(=O)c2ccc([N+](=O)[O-])o2)c1 | 0.8 | 160 | 0.364 | 23.3 | – | – | – | – | 7.2 | 8
17 | O=C(Nc1cccc(Br)c1)c1ccc([N+](=O)[O-])o1 | 0.6 | 35.4 | 0.311 | 9.6 | – | – | – | – | – | –
18 | COc1ccc(N(C)C(=O)c2ccc([N+](=O)[O-])o2)cc1 | 6.25 | 500 | 0.395 | 4 | – | – | – | – | – | –
19 | O=C(Nc1cccnc1)c1ccc([N+](=O)[O-])o1 | 6.25 | 206 | 0.447 | 2.1 | – | – | – | – | – | –
20 | O=C(NCCc1ccccc1)c1ccc([N+](=O)[O-])o1 | 1.6 | 315 | 0.246 | 15.7 | – | – | – | – | – | –
21 | O=C(Nc1ccccc1)c1ccc([N+](=O)[O-])o1 | 0.8 | 94.7 | 0.325 | 2.7 | – | – | – | – | – | –

Row | Compound | TBMIC [1] [µg/mL] | IC50 [2] [µM] | fraction unbound [3] | Selectivity index [4] | Activity [5] [log CFU] | Activity [6] [log CFU] | Activity [7] [log CFU] | Activity [8] [log CFU] | Activity [9] [log CFU] | Activity [10] [log CFU]
22 | O=C(NCc1ccccc1Cl)c1ccc([N+](=O)[O-])o1 | 1.6 | 53.4 | 0.313 | 7.3 | – | – | – | – | – | –
23 | O=C(NCc1ccco1)c1ccc([N+](=O)[O-])o1 | 6.25 | 246 | 0.38 | 0.7 | – | – | – | – | – | –
24 | COc1cccc2sc(NC(=O)c3ccc([N+](=O)[O-])o3)nc12 | 1.6 | 210 | 0.257 | – | – | – | – | – | – | –
25 | COc1ccccc1CNC(=O)c1ccc([N+](=O)[O-])o1 | 1.6 | 358 | 0.335 | – | – | – | – | – | – | –
26 | COc1ccc(CNC(=O)c2ccc([N+](=O)[O-])o2)cc1 | 0.1 | 416 | 0.347 | 163.6 | – | – | – | – | – | –
27 | COc1ccc(NC(=O)c2ccc([N+](=O)[O-])o2)cc1 | 0.4 | 160 | 0.369 | 53.6 | – | – | – | – | – | –
28 | O=C(Nc1cccc(O)c1)c1ccc([N+](=O)[O-])o1 | 1.6 | 314 | 0.391 | 7.8 | – | – | – | – | – | –
29 | Cc1ncc([N+](=O)[O-])n1CCO [METRONIDAZOLE] | – | – | – | – | – | – | – | – | 6.9 | 8.5
30 | O=C(c1ccc([N+](=O)[O-])o1)N1CCc2ccccc21 | 0.8 | – | 0.25 | 9.9 | – | – | – | – | – | –
31 | COc1cc(CNC(=O)c2ccc([N+](=O)[O-])o2)cc(OC)c1OC | 0.8 | 184 | 0.344 | 29.5 | – | – | – | – | – | –
32 | N#Cc1ccc(NC(=O)c2ccc([N+](=O)[O-])o2)cc1 | 0.8 | 393 | 0.249 | 4.4 | – | – | – | – | – | –
33 | COc1ccc(CNC(=O)c2ccc([N+](=O)[O-])o2)c(OC)c1 | 0.4 | 111 | 0.409 | 13.5 | – | – | – | – | – | –
34 | O=C(Nc1ccncc1)c1ccc([N+](=O)[O-])o1 | 3.12 | 184 | 0.446 | 2.2 | – | – | – | – | – | –
35 | COc1cccc(CNC(=O)c2ccc([N+](=O)[O-])o2)c1OC | 1.2 | 464 | 0.356 | – | – | – | – | – | – | –
36 | COc1cccc(NC(=O)c2ccc([S+]([O-])c3ccccc3)o2)c1 (configuration not stated) | 6.25 | – | 0.39 | 10.4 | – | – | – | – | – | –
37 | O=C(Nc1cccc(F)c1)c1ccc([N+](=O)[O-])o1 | 0.8 | 112 | 0.334 | 11.6 | 8.4 | 7 | – | – | – | –
38 | O=C(NCc1ccccn1)c1ccc([N+](=O)[O-])o1 | 0.8 | 481 | 0.427 | – | – | – | – | – | – | –
39 | COc1ccc(CCNC(=O)c2ccc([N+](=O)[O-])o2)cc1 | 0.8 | 58.6 | 0.288 | 25.6 | – | – | – | – | – | –
40 | O=C(Nc1ccccn1)c1ccc([N+](=O)[O-])o1 | 3.12 | 227 | 0.438 | 3.5 | – | – | – | – | – | –
41 | COc1cccc(NC(=O)c2ccc(S(=O)(=O)c3ccccc3)o2)c1 | 6.25 | 64.4 | 0.485 | 4.1 | – | – | – | – | – | –

From ChEMBL document CHEMBL1138787, “Synthesis and evaluation of nitrofuranylamides as novel antituberculosis agents” (J Med Chem, 2004)
